A selection: hits, their analogues and other compounds. The true share with any hit is near 2.4%.
Apaf1 inhib = inhibitors of human Apaf-1 apoptosome, primary screen, biochemical, DEVD-Rh110 fluorescence, uHTS; reconstituted apoptosome caspase-3 activity; inhibition, % at 20 µM; AID 489030, 2010; Apoptotic protease-activating factor 1 (Homo sapiens), O14727; hit rate 0.71% among 330,000; active means inhibition of at least 40% at 20 µM;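 further: plate controls were DMSO wells for no effect and DEVD-CHO caspase inhibitor wells for full effect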
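Assay system – apoptosome proteins · Medium – Hepes buffer, pH 7.5 · Also added – cytochrome c with DEVD-Rh110 · Timing – 30 min compound preincubation, 50 min activation, room temperature · Detection – Rh110 fluorescence, excitation 480 nm, emission 540 nm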
UBC13 polyUb = UBC13 polyubiquitin chain formation inhibitors, primary screen, biochemical, TR-FRET, uHTS; hit rate 0.47% among 330,000; inhibition, % at 20 µM; in the data active means inhibition above about 45%, passing the limit was not always enough
ANO1 block = TMEM16A chloride channel inhibitors, primary screen, cell-based, HTS. hit rate 1.2% among 310,000. normalized B-score (activity score, 25-100; higher = stronger inhibition) at 10 µM. HEK293 TMEM16A/YFP iodide influx fluorescence, ionomycin. Anoctamin-1 (Mus musculus), Q8BHY3;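 active means ratio plate-corrected score three or more library SD toward inhibition, starting fluorescence score within five deviations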;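 further: score derived from kinetic fluorescence span divided by baseline fluorescence per well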
Target sequence (Q8BHY3 whole entry, looked up): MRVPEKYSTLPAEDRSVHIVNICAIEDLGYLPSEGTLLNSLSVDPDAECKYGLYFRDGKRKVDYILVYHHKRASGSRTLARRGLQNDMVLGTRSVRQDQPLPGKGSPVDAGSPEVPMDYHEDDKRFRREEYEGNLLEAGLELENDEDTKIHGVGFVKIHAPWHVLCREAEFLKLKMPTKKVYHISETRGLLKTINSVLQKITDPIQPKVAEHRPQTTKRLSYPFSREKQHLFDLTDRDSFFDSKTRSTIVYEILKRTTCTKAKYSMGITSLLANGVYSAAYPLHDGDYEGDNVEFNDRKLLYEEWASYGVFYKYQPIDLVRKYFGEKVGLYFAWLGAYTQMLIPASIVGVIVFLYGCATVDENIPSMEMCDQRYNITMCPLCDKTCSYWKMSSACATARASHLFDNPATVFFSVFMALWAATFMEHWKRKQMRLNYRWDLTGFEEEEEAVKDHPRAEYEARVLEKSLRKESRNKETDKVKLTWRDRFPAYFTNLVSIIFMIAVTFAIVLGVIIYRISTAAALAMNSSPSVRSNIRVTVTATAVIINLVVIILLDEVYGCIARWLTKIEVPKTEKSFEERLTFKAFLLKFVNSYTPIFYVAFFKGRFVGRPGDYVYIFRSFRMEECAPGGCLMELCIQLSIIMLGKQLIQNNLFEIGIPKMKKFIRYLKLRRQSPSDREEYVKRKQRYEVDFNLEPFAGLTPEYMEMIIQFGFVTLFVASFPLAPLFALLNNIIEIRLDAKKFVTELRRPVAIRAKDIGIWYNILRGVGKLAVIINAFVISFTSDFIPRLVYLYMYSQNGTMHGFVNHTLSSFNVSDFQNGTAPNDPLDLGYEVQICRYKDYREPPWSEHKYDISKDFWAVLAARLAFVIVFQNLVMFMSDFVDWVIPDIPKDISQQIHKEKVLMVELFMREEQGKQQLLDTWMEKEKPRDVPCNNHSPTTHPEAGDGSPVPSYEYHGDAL
TMEM16A act = TMEM16A chloride channel activators or potentiators, primary screen, cell-based, HTS. Anoctamin-1 (Mus musculus), Q8BHY3. hit rate 0.3% among 340,000. B-score at 10 µM. HEK293 TMEM16A/YFP-H148Q/I152L, iodide quench fluorescence; hits give low values;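 active means fluorescence-ratio B-score plate-corrected deviation score at least 3 library SD below zero, with starting fluorescence score within 5 deviations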;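 further: channel opened by trigger with iodide after compound preincubation; score built on the fluorescence ratio of max minus min over baseline; more negative score means more quench and so TMEM16A activation or potentiation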
FID counter = compounds displacing fluorescent DNA intercalator, primary screen, artefact control for HCV NS3 helicase inhibitor project, biochemical, FID fluorescence; DNA fluorescent intercalator displacement; inhibition, % at 7.9 µM; hit rate 0.17% among 290,000; AID 1845, 2009; in the data active means inhibition above about 37%;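 further: 0% = vehicle and 100% = reference compound; higher means more ethidium bromide displaced from hairpin DNA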
Apaf-1 inh conf = Apaf-1 inhibitors, single-dose retest, confirmation, biochemical, fluorescence, DEVD-Rh110, 20 µM; shares compounds with Apaf1 inhib; reconstituted apoptosome, caspase-3 DEVD-Rh110 fluorescence; inhibition, % at 20 µM; hit rate 25% among 1,800; AID 504614, 2011;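 active means mean inhibition of at least 40% at 20 µM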;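 further: plate controls were DMSO wells for no effect and DEVD-CHO caspase inhibitor control wells for full effect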
Rh110 interf inh = Rh110 fluorescence interference by putative Apaf-1 inhibitors, confirmation, artefact control for Apaf-1 inhibitor project, biochemical, 20 µM | activation (fluorescence interference), % at 20 µM | 1,800 tested, under 10 active | shares compounds with Apaf1 inhib | quenched caspase reaction;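 active means signal rise of 40% or more at 20 µM, treated as a fluorescence artifact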
Apaf1 inh interf = fluorescence interference of Apaf-1 inhibitor hits, dose response, artefact control for Apaf-1 inhibitor project. shares compounds with Apaf1 inhib. fluorescence interference counterscreen, Apaf-1 assay format. IC50, µM. 460 tested, under 10 active; call rule not given here
TMEM16A reconf = TMEM16A chloride channel inhibitors, confirmation, cell-based, re-confirmation. HEK293 TMEM16A/YFP-H148Q, iodide quench fluorescence; ionomycin added to raise cell calcium. AID 652189, 2013. inhibition, % at 10 µM. hit rate 39% among 2,300. shares compounds with ANO1 block;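 active means mean duplicate percent inhibition, scaled so buffer wells are 0 and the reference blocker 100, over three buffer SD above buffer mean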
TMEM16A Ca cntr = calcium mobilization in TMEM16A/YFP HEK293 cells, confirmation, counter-screen for TMEM16A inhibitor project; shares compounds with ANO1 block; Fluo4 calcium mobilization; hit rate 2% among 2,300; AID 652231, 2013; calcium response (% of ionomycin), % at 10 µM;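 active means duplicate-averaged calcium signal over 20% of the ionomycin maximum, relative to buffer baseline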;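 further: each well's signal is peak minus trough fluorescence divided by its pre-addition baseline; 0% = buffer wells and 100% = ionomycin wells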
Parental YFP cnt = iodide YFP quench changes in parental YFP-HEK293, counter-screen for TMEM16A inhibitor project, cell-based. shares compounds with ANO1 block. 2,300 tested, under 10 active. AID 652233, 2013. YFP ratio F(max-min)/F0 at 10 µM. ionomycin;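 active means yellow fluorescent protein signal ratio exceeding the buffer control mean by over 5 SD of those controls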;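 further: ratio is mean of duplicate wells from kinetic YFP trace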
ClC-1 rat inh = ClC-1 chloride channel inhibition, selectivity assay for TMEM16A inhibitor project, cell-based, voltage-dependent ClC-1 | shares compounds with ANO1 block | 2,300 tested, under 10 active | ratio percent, % at 10 µM | CHO ClC-1-YFP, iodide influx fluorescence quench; iodide control reads 0, buffer control 100 | AID 652236, 2013;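 active means duplicate-mean ratio percent above the mean of iodide-only control wells, which defines zero, plus 5 of their SD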;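 further: higher percent means stronger block of ClC-1 iodide influx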
An asterisk follows results filed as active; i = inactive; nt = no result shown.

SMILES	Apaf1 inhib	UBC13 polyUb	ANO1 block	TMEM16A act	FID counter	TMEM16A reconf	TMEM16A Ca cntr	Parental YFP cnt	ClC-1 rat inh	others
CC/C(=N\N1CCN(C)CC1)c1c(O)[nH]c(=O)[nH]c1=O	2	1	i	i	2	nt	nt	nt	nt
CCOC(=O)c1c(-c2ccc(OC)cc2)oc2ccc(OC(=O)N(C)C)cc12	31	22	100*	i	-5	i	i	-1.2	-12
CN1C(=O)CN=C(c2ccccc2)c2cc([N+](=O)[O-])ccc21	nt	nt	nt	nt	-7	nt	nt	nt	nt
CCCCn1c(O)c(C(C)=NCCN2CCCCC2)c(=O)[nH]c1=O	6	-3	i	i	-2	i	i	-0.96	1
CCN(CC)C(=O)N[C@H]1C[C@@H]2c3cccc4[nH]cc(c34)C[C@H]2N(C)C1	3	2	i	i	3	i	i	-1	-3
Cc1ccc(N)c(C(=O)c2ccc(Br)cc2)c1	16	-9	100*	i	-5	i	i	-1.2	-7
CCN(CC)CCCN=C(C)c1c(O)n(C2CCCCC2)c(=O)[nH]c1=O	-7	-6	i	i	9	nt	nt	nt	nt
COC(=O)C1=C(c2ccccc2)C[C@@H]2CC[C@H]1N2C(=O)NCCCOC(C)C	-8	5	i	i	nt	nt	nt	nt	nt
CC(C)CNC(=O)c1c(N)n(Cc2ccco2)c2nc3ccccc3nc12	45*	-13	i	i	-9	18%*	i	-1	-8	Apaf-1 inh conf=32;Rh110 interf inh=18
CCOc1ccc(-n2c(O)c(/C=C3\C=Nc4ccccc43)c(=O)[nH]c2=O)cc1	13	-25	i	i	-5	22%*	40%*	-0.82	4
O=C1CCCN1C(=O)c1cncc(Br)c1	1	8	i	i	-1	nt	nt	nt	nt
O=C(Oc1c(Cl)cc(Cl)c2ccccc12)N1CCCCC1	22	1	100*	i	-1	i	i	-1	-10
COc1ccc(OC)c(CC(=O)O)c1	-29	6	25*	-4.9*	-6	i	i	-1	6
COc1ccc(OC)c(CN2CCCC(C(=O)c3sccc3C)C2)c1 (centres undefined)	-11	-4	i	i	5	nt	nt	nt	nt
O=c1oc2ccccc2c(O)c1C(c1ccc([N+](=O)[O-])cc1)c1c(O)c2ccccc2oc1=O	nt	nt	nt	i	37	nt	nt	nt	nt
O=C1NC(=O)N(CCc2ccc(F)cc2)C(=O)/C1=C\C=C\c1ccccc1	nt	nt	nt	i	-22	nt	nt	nt	nt
CCc1sc(C(=O)N2CCC3(CC2)OCCO3)cc1Br	-6	5	100*	i	-15	i	i	-1	-9
COC(=O)C1=C(c2cccc(OC)c2OC)C[C@@H]2CC[C@H]1N2C(=O)NC(C)C	0	2	i	i	nt	nt	nt	nt	nt
COCCn1c(O)c(/C=N/NC(=O)CSC(=S)N2CCCC2)c(=O)[nH]c1=S	12	43	nt	i	nt	nt	nt	nt	nt
O=C(O)c1cccc(NC(=O)N2C[C@H]3C[C@@H](C2)c2cccc(=O)n2C3)c1	-4	3	i	i	2	nt	nt	nt	nt
CC(C)=CCc1c(O)cc2c(c1O)C(=O)CC(c1ccc(O)cc1)O2 (centres undefined)	0	-4	100*	i	nt	i	i	-0.95	-16
CCCCCCC(C)(C)c1ccc([C@@H]2C[C@H](O)CC[C@H]2CCCO)c(O)c1	28	19	100*	i	nt	i	i	-1.1	-6
C=CCCC1(CC(C)C)C(=O)NC(=S)NC1=O	nt	nt	nt	i	nt	nt	nt	nt	nt
C=CCn1c(O)c(C=NCCN2CCOCC2)c(=O)[nH]c1=S	-18	-20	i	i	-3	nt	nt	nt	nt
CNc1ccc2nc3ccccc3[n+](C)c2c1	89*	i	i	-5*	-114	nt	nt	nt	nt	Apaf-1 inh conf=62*;Rh110 interf inh=9;Apaf1 inh interf=>100
SMILES	Apaf1 inhib	UBC13 polyUb	ANO1 block	TMEM16A act	FID counter	TMEM16A reconf	TMEM16A Ca cntr	Parental YFP cnt	ClC-1 rat inh	others
O=C(Cc1ccccc1)N1CCN(Cc2ccccc2Cl)CC1	9	-4	25*	i	-27	i	i	-0.98	-10
CCCNC(=O)c1c(N)n(Cc2ccco2)c2nc3ccccc3nc12	40*	-34	i	nt	-6	i	i	-1	-6
Cc1cc(OC(=O)c2ccco2)c2c3c(c(=O)oc2c1)CCCC3	8	9	100*	i	-2	i	i	-1	-10
CC(C)N1OC2CC1c1nc3ccccc3n1C2 (centres undefined)	5	-8	25*	i	nt	i	i	-1.1	-18
COC(=O)C1=C(c2ccc3ccccc3c2)C[C@@H]2CC[C@H]1N2C(=O)NCc1ccco1	10	-11	nt	i	nt	nt	nt	nt	nt
Cc1ccc(C(=O)NC(O)C(Cl)(Cl)Cl)cc1 (centres undefined)	6	8	i	i	-1	nt	nt	nt	nt
C=CCn1c(O)c(C(C)=NCCN2CCCCC2)c(=O)[nH]c1=O	0	0	i	i	3	nt	nt	nt	nt

Bioassay records from PubChem.
